Active and inactive are the calls of the source. No cut-off for these calls is given here.
What was measured:
[1] = system: Mycobacterium tuberculosis; assay: Antimycobacterial activity against Mycobacterium tuberculosis H37Rv; assay type: functional, organism-based
Staphylococcus aureus = assay: Antimicrobial activity against Staphylococcus aureus after 24 hrs by broth micro dilution method; assay type: functional
Outline: (§1)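 Broth microdilution per NCCLS guidelines: 2-fold serial dilutions in RPMI-1640 buffered to pH 7.5 with 0.165 M MOPS, final 0.5–128 µg/mL. Inocula from 24 h tryptic soy agar cultures at 37 °C, final 10^3/10^4 cells per mL. Kanamycin and polymyxin B as controls. Incubated 24 h at 37 °C, OD 600 nm; MIC is lowest concentration giving complete (90%) growth inhibition.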

HTB-129 = assay: (§2) Cytotoxicity against human HTB-129 cells after 72 hrs by MTT assay; assay type: functional, cell-based
Outline: (§3)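 HTB-129 breast carcinoma cells kept in Leibovitz's L-15 with 2 mM L-glutamine, insulin 0.01 mg/mL, 10% FBS, penicillin/streptomycin, 37 °C in air. Seeded at 1 × 10^5 cells/mL, 24 h before dosing. Compounds in DMSO, serially diluted in medium from 200 to 1.76 µg/mL. Exposure 72 h, then MTT 3 h, DMSO solubilization, read at 570 nm. Viability as percent of untreated controls; IC50 fitted.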

Escherichia coli = assay: Antimicrobial activity against Escherichia coli after 24 hrs by broth micro dilution method; assay type: functional; outline: as §1
Pseudomonas aeruginosa = assay: Antimicrobial activity against Pseudomonas aeruginosa after 24 hrs by broth micro dilution method; assay type: functional; outline: as §1
Candida albicans [2] = assay: Antimicrobial activity against Candida albicans at 8 ug/disk; assay type: functional; settings: read-out: IZ
Candida albicans [3] = assay: Antimicrobial activity against Candida albicans at 40 ug/disk; assay type: functional, organism-based
[4] = as §2; assay type: functional, cell-based; settings: HTB-129, 72 h; outline: as §3

Row | SMILES | inhibition [1] | inhibition (Staphylococcus aureus) | inhibition (HTB-129) | inhibition (Escherichia coli) | inhibition (Pseudomonas aeruginosa) | MIC (Staphylococcus aureus) [µg/mL] | inhibition (Candida albicans [3]) | IC50 [4] [µM] | MIC (Escherichia coli) [µg/mL] | MIC (Pseudomonas aeruginosa) [µg/mL] | further results
1 | C=CC(C)(C)[C@]12C=C(OC)C(=O)N3/C(=C/c4c[nH]cn4)C(=O)N[C@@]31N(OC)c1ccccc12 | inactive | – | – | – | – | – | – | – | – | – | –
2 | COc1ccc2c3c1C(=O)CC(C)(C)N3C(=O)[C@@]21C[C@@]2([N+](=O)[O-])CN3CCC[C@@H]3C[C@H]2C1(C)C | inactive | inactive | inactive | inactive | inactive | – | – | – | – | – | –
3 | COc1ccc2c3c1C(=O)CC(C)(C)N3C(=O)[C@@]21C[C@]2([N+](=O)[O-])CN3CCC[C@@H]3C[C@H]2C1(C)C | inactive | inactive | inactive | inactive | inactive | – | – | – | – | – | –
4 | C[C@@H]1[C@H](O)[C@@H](C)/C=C/C=C/C=C/C=C/C=C/C=C/C=C/[C@H](O[C@@H]2O[C@H](C)[C@@H](O)[C@H](N)[C@@H]2O)C[C@@H]2O[C@](O)(C[C@@H](O)C[C@@H](O)[C@H](O)CC[C@@H](O)C[C@@H](O)CC(=O)O[C@H]1C)C[C@H](O)[C@H]2C(=O)O [AMPHOTERICIN B] | – | – | – | – | – | – | – | – | – | – | zone of inhibition at 8 µg/disc (Candida albicans [2]): 20 mm
5 | CC1(C)CC(=O)c2c(ccc3c2NC(=O)[C@]32C[C@@]3([N+](=O)[O-])CN4CCC[C@H]4C[C@@H]3C2(C)C)O1.O=C(O)C(F)(F)F [CITRINALIN A] | – | – | – | – | – | > 32 | inactive | 174 | > 32 | > 32 | –
6 | CC1(C)CC(=O)c2c(ccc3c2NC(=O)[C@]32C[C@@]3([N+](=O)[O-])CN4CCC[C@@H]4C[C@@H]3C2(C)C)O1.O=C(O)C(F)(F)F [CITRINALINE B] | – | – | – | – | – | > 32 | inactive | 194 | > 32 | > 32 | –

Reference: ChEMBL document CHEMBL1641402, “Use of experimental design for the optimization of the production of new secondary metabolites by two Penicillium species” (J Nat Prod, 2010)
